Source: PubChem BioAssay (several laboratories)
HCV core dimer: blocks dimerization of HCV core protein. inhibition, % at 5 µM. 0.33% of 300,000 active. TR-FRET GST/Flag-core106 dimerization, 1536-well;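 active means inhibition above the mean of all tested compounds plus 3 SD, set per screening campaign, cut at about 45% in these data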
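test system = GST/Flag-tagged HCV core106 proteins | probe or stimulus = Eu donor and XL665 acceptor anti-tag antibodies | times = compound-protein-antibody incubation 4 h at 22.5 °C | signal = TR-FRET, excitation 340 nm, emission 617 and 671 nm | measure = percent inhibition of core106 dimerization signal | controls = wells lacking GST-core106 and wells with excess unlabelled core106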
AI-2 QS modul: modulators of Vibrio harveyi AI-2 quorum sensing system; AID 2094; Vibrio harveyi JMH597 AI-2 luminescence/OD600 ratio, 9 h; stronger effect = lower value; strain lacks LuxN and CqsS sensors; 0 = neutral-control median; 0.4% of 300,000 active; activity change, % at 7.5 µM; in the data active means activity change below about -75%, passing the limit was not always enough;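 further: luminescence divided by OD600 gain over 9 h not by final OD600 alone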
PHOSPHO1 block: blocks human PHOSPHO1 phosphatase activity; recombinant PHOSPHO1, absorbance phosphatase assay; inhibition, % at 13.3 µM; 1.1% of 290,000 active; AID 1565; in the data active means inhibition above about 60%
Target sequence (Q8TCT1 whole entry, looked up): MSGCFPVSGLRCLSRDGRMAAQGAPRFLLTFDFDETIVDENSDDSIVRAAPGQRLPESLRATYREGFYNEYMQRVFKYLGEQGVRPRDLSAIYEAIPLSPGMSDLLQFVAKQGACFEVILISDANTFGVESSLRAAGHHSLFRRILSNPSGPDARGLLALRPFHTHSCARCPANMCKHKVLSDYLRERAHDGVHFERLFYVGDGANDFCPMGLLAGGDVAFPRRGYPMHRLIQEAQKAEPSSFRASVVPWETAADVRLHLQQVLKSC
HSF-1 act: increases HSF-1 driven luciferase reporter signal; NIH3T3-HGL HSF-1 luciferase reporter, MG132, 8 h; 100% = twice DMSO control signal; activation, % at 9 µM; 1.7% of 300,000 active;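 active means mean replicate activation of at least 50% with a set share of replicates each reaching 50%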
ALR H2O2 inh: inhibitors of human sulfhydryl oxidase ALR; purified ALR, DTT oxidation, H2O2 HRP-luminol luminescence; P55789; inhibition, % (no concentration beside the values); 3.8% of 290,000 active;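 active means mean replicate inhibition above about 79%, with every replicate also reaching it, limit read from the data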
Target sequence (P55789 whole entry, looked up): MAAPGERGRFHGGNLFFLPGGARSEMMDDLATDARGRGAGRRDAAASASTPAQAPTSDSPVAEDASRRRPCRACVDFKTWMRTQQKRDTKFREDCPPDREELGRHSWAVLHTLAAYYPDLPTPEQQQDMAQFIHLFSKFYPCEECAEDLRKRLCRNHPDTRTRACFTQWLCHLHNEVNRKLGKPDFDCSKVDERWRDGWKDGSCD
HSF1 inh: HSF1 inhibition | NIH3T3-HGL HSE-luciferase, MG132-induced, luminescence 8 h; stronger effect = lower value | activity change, negative = inhibition, % at 7.5 µM (by protocol) | 0.77% of 300,000 active;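 active means more than half of replicate wells show activity change below -50%, luminescence cut by over half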;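 further: luciferase reports HSF-1 transcriptional activity via heat shock element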
Of the large screens only hits and unclear results are named; the others gave an inactive call; ! = not active in a repeat. Sampled rows, rich in hits. Any-hit rate of the full collection: about 6.8%.

S=c1[nH]nc(-c2ccco2)n1/N=C/c1cccc(Cl)c1Cl	ALR H2O2 inh 96
N/C(=N\NS(=O)(=O)c1ccccc1Cl)c1ccccn1	ALR H2O2 inh 83 (no result: PHOSPHO1 block)
COc1cc(-c2cc(=O)c3ccccc3o2)ccc1O	ALR H2O2 inh 99
COc1ccc(NC2CCCN(C(=O)CCn3cccn3)C2)cc1 (configuration not stated)	ALR H2O2 inh 99
CC1(C)CC(=O)c2cc(C(=O)NNc3ccccc3)c(=O)n(-c3ccccc3)c2C1	ALR H2O2 inh 98
N#CCC(=O)Nc1nc(-c2ccc3c(c2)OCCO3)cs1	ALR H2O2 inh 100
Cc1cc(N2CCCC2)c(F)cc1/C=C\[N+](=O)[O-]	HSF-1 act 207.1 (no result: HCV core dimer, ALR H2O2 inh)
N#C/C(=N\O)c1nc(-c2ccccc2)cs1	ALR H2O2 inh 89!
COc1ccc(CNc2nc3ccccc3n2CCN2CCCCC2)c(OC)c1	HSF-1 act 74
CC(NC(=S)NCCc1ccccc1)C(c1cccs1)N1CCN(Cc2ccccc2)CC1 (configuration not stated)	none
O=C(CN(C(=O)c1csnn1)c1ccc(F)cc1)NCc1ccc2c(c1)OCO2	none
CN(CC(=O)N1CCN(c2ccccc2)CC1)S(=O)(=O)c1cnc[nH]1	ALR H2O2 inh 98.0
COc1ccc(CNC(=O)c2cnn3c(C(F)F)cc(C)nc23)cc1OC	none
Cc1ccccc1OCCN1C(=O)c2ccccc2C1=O	none
O=C(Nc1cccs1)Nc1ccccc1Cl	ALR H2O2 inh 89.5
Cc1scc(C(=O)N/N=C/c2ccc([N+](=O)[O-])o2)c1C	AI-2 QS modul -91
O=C(Nc1ccc2c(c1)OCO2)c1noc2c1CCCC2	none (no result: ALR H2O2 inh)
O=C(NC1CCSc2ccccc21)c1c(F)cccc1Cl (configuration not stated)	none
CC(/C=C1\N=C(SCc2ccccc2Cl)SC1=O)=C\c1ccccc1	ALR H2O2 inh 99
COc1c(Cl)cc(C(=O)NN)cc1Cl	ALR H2O2 inh 88.9
CCn1c(CNc2ccccc2Cl)nnc1SCC(=O)NCc1ccccc1	none
O=C(Nc1cccnc1)c1ccco1	none (no result: ALR H2O2 inh)
CCC(C)(CCNC(=O)Cc1ccccc1)c1ccccc1OC (configuration not stated)	none
CN(C)c1ccc(/C=N/NC(=O)c2ccccc2)cc1	none (no result: ALR H2O2 inh)
O=C(CSc1nnc(CNC(=O)c2ccccc2)o1)NCc1ccc(F)cc1	none
O=[N+]([O-])c1c(Nc2ccccc2O)ccc2nonc12	none
CCCn1c(=O)c2c(C(=O)OCC)cc(-c3ccco3)nc2n(CCC)c1=O	none (no result: HCV core dimer, ALR H2O2 inh)
O=C(NCCCN1CCN(c2cccc(Cl)c2)CC1)C1(S(=O)(=O)c2ccc(Cl)cc2)CC1	none (no result: ALR H2O2 inh)
Cc1ccc(CCN2C(=O)c3ccccc3C2C(=O)NCc2cccnc2)cc1 (configuration not stated)	none (no result: ALR H2O2 inh)
COC(=O)C1=NN(C(=O)c2ccccc2)C(O)(c2ccc([N+](=O)[O-])cc2)C1 (configuration not stated)	HSF-1 act 272.6, ALR H2O2 inh inconclusive (no result: HCV core dimer)
N#C/C(=C\c1ccc(N2CCOCC2)o1)C(=O)Nc1ccc(O)cc1	ALR H2O2 inh 99
Cn1c(SCc2ccccn2)nnc1-c1ccccc1	none
Cc1cc(NCCCn2ccnc2)n2nc(-c3ccc(F)cc3)cc2n1	none
O=C(N[C@@H](Cc1ccccc1)C(=O)OCc1ccccc1)c1ccco1	none (no result: HCV core dimer, AI-2 QS modul, PHOSPHO1 block, HSF-1 act, HSF1 inh)
COCCn1c(SCC(=O)NCCc2ccccc2)nnc1-c1ccco1	HSF-1 act 55
COc1cc(/C=N/N2CCN(Cc3ccc(C)cc3)CC2)cc(OC)c1O	ALR H2O2 inh 99.1
O=C(NCc1cc(C(F)(F)F)ccc1Cl)c1cccc2c1C(=O)c1ccc(Cl)cc1S2(=O)=O	none (no result: HCV core dimer, AI-2 QS modul, PHOSPHO1 block, HSF-1 act, HSF1 inh)
Cc1ccccc1Nc1nc(-c2sc(NC(=O)c3ccccc3)nc2C)cs1	PHOSPHO1 block 69
